# Bioassay records deposited in PubChem BioAssay by several laboratories.
# The list is not random: actives were taken first. Their share in the collection is about 4.1%.
# KCNQ1 act – potentiators or activators of human KCNQ1 potassium channel; P51787; CHO-K1 KCNQ1, thallium flux FluxOR fluorescence; stronger effect = higher value; B-score at 10 µM; actives 0.35% (n = 310,000);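 active = fluorescence ratio B-score, a plate-corrected score, at least three library SD, with initial intensity B-score within 5 SD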
#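 System: CHO-K1 cells stably expressing KCNQ1 / Medium: assay buffer for compound exposure, DMSO matched across wells / Reagent: thallium- and potassium-containing depolarizing buffer / Compound: one concentration, matched DMSO / Incubation: 20 min compound pretreatment at room temperature / Measured by: kinetic FluxOR fluorescence, 10 s baseline plus 110 s post-stimulus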
# KCNK3 block – human KCNK3 channel inhibition, primary screen. B-score at 10 µM. CHO-KCNK3 thallium flux, FluxOR fluorescence; stronger effect = lower value. actives 0.84% (n = 340,000). AID 602410. O14649;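 active = B-score under library mean minus 4 SD, starting fluorescence ratio at most library mean plus 5 SD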;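 also: more negative B-score means stronger inhibition of thallium flux through KCNK3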
# KCC2 mod – modulators of human KCC2 chloride dependent transport. KCC2 cells, thallium flux FluoZin-2 fluorescence. B-score of Tl+ flux slope (higher = more flux/activation; lower = inhibition) at 10 µM. actives 2.2% (n = 190,000). AID 1456;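 active = thallium flux slope and its plate-corrected score both differing from the plate sample mean at a set confidence after two filtering rounds, in either direction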;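 also: slope of fluorescence scaled to starting intensity during 10 to 20 s after thallium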
# Target sequence (Q9H2X9 whole entry, looked up): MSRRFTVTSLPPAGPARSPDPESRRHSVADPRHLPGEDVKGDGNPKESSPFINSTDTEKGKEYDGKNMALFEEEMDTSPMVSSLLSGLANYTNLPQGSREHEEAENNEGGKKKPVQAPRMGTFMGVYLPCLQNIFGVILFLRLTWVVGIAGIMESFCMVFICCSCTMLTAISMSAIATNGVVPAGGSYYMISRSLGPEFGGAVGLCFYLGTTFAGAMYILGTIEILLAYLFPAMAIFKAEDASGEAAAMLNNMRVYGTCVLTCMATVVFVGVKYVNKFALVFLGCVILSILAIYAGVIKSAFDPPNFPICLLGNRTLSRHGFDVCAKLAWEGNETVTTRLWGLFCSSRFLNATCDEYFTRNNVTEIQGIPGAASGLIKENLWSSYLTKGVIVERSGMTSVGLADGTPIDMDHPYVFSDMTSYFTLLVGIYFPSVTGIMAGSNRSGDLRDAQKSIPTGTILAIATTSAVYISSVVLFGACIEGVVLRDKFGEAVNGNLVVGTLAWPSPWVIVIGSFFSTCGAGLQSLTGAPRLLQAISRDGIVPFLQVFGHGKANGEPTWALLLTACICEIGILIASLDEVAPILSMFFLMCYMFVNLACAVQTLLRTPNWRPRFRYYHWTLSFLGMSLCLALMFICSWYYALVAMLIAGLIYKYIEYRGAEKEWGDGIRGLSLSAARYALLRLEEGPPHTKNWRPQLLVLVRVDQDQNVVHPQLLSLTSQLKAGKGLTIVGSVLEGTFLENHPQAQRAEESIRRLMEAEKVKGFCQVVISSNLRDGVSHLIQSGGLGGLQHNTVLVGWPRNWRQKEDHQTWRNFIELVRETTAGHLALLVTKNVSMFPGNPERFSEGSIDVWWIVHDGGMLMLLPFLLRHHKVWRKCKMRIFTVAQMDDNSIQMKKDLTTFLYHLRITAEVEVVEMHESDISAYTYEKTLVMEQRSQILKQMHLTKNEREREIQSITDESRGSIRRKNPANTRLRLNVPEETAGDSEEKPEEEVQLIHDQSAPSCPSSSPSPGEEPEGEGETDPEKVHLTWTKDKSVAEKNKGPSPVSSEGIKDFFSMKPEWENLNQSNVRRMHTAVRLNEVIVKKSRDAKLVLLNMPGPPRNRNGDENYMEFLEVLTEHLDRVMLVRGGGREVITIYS
# hERG rescue – shields human hERG channel from block by proarrhythmic agents; Q12809; CHO-hERG, FluxOR thallium flux, dofetilide IC70 present; activation (rescue from dofetilide block), less the hit threshold, % at 10 µM; actives 0.51% (n = 310,000); AID 1511;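 active = activation above the mean of controls blocked by dofetilide plus 5 SD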;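 also: thallium influx through hERG after potassium depolarization seen as dye fluorescence rise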
# KCNQ1 block – inhibitors of human KCNQ1 potassium channel; CHO-K1 KCNQ1, FluxOR thallium flux fluorescence; stronger effect = higher value; B-score at 10 µM; actives 1.3% (n = 310,000); P51787;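 active = compounds whose thallium flux B-score, printed positive for inhibition, exceeds three library SD while starting fluorescence stays within three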;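 also: channel opened by potassium depolarization with thallium stimulus after 20 min compound exposure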
# KCNK9 inh – human KCNK9 channel inhibition | Q9NPC2 | HEK293 KCNK9, FluxOR thallium flux fluorescence; stronger effect = lower value | B-score at 10 µM | actives 1.2% (n = 310,000);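 active = ratio B-score over 3 SD below the library mean, with starting fluorescence within 5 SD of its mean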;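 also: negative B-score means less thallium flux so channel inhibition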
# KCNK3 confirm – confirmation of human KCNK3 two-pore domain potassium channel inhibitors. shares compounds with KCNK3 block. CHO-KCNK3 thallium flux, FluxOR fluorescence; 0% buffer, 100% carvedilol maximal block. ratio percent of control, % at 10 µM. actives 99% (n = 2,400);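 active = ratio percent of control, averaged over triplicates, above buffer control mean plus 5 SD, cut at about 64% in these data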;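 also: ratio is the fluorescence rise from min to max over baseline after thallium stimulus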
# KCNK3 noninduced – activity in cells without induced KCNK3 expression | shares compounds with KCNK3 block | non-induced KCNK3 parental cells, FluxOR thallium flux; stronger effect = lower value | thallium flux ratio (lower = more inhibition) at 10 µM | actives 40% (n = 2,400) | AID 651747;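 active = thallium flux ratio, averaged over three wells, more than 5 SD below the buffer control mean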;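 also: host cells are CHO cells without KCNK3 induction; ratio is peak minus trough fluorescence over baseline then normalized to buffer controls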
# Numbers without * were called inactive; i = inactive; . = no result shown.
SMILES,KCNQ1 act,KCNK3 block,KCC2 mod,hERG rescue,KCNQ1 block,KCNK9 inh,KCNK3 confirm,KCNK3 noninduced
CN(c1ccccc1)S(=O)(=O)c1ccc(NC(=O)c2nc(S(C)(=O)=O)ncc2Cl)cc1,i,-9*,.,-20,i,i,106*,0.15*
Cc1ccc(Cl)c(OCC(=O)Nc2ccccc2N2CCCCC2)c1,i,-10*,.,-14,i,i,123*,0.15*
CN(CC(=O)Nc1ccccc1Br)C(=O)c1cccnc1Nc1cccc(C(F)(F)F)c1,i,-12*,.,-11,i,i,126*,0.13*
N#CC1=C(S)N=C(N)C(c2nc(-c3ccccc3)cs2)C12CCCC2 (stereo not drawn),i,i,-2.4,-9,i,i,.,.
Cc1cc(C)n(-c2nc(-n3nc(C)cc3C)c3c4c(sc3n2)COC(C)(C)C4)n1,i,.,.,-14,i,i,.,.
CCn1c2ccccc2c2cc(N=C3SC(CC(=O)Nc4ccccc4OC)C(=O)N3C)ccc21 (stereo not drawn),i,i,.,0,i,i,.,.
Cc1[nH]n(-c2ccccc2)c(=O)c1C=Nc1cnc2ccccc2c1,i,i,2.5,-6,i,i,.,.
COc1ccccc1/C=C/C1C(C(=O)OCC(C)C)=C(C)N=C2SCCC(=O)N21 (stereo not drawn),i,-9.3*,-0.72,-3,i,i,92*,0.16*
N#Cc1ccc(-c2nc3cc(Cl)ccc3c(=O)n2O)cc1,i,i,.,-3,i,i,.,.
C(=N\NC1=Nc2cccc3cccc1c23)/c1ccccc1,i,i,-0.054,-10,i,i,.,.
CC(C)[C@H](NC(=O)OCc1ccccc1)C(=O)OCC(=O)N1CCCCC1,.,i,.,.,.,.,.,.
CC(=O)c1cccc(NC(=O)CCC(=O)Oc2ccc(C)cc2)c1,i,i,.,-16,i,i,.,.
CCCCN(C)Cc1cc(=O)oc2ccc3ccccc3c12,i,-9.3*,.,-8,i,i,120*,0.15*
COc1ccccc1CN(CC(=O)NCc1ccc(F)cc1)C(=O)c1csnn1,i,i,.,-4,i,i,.,.
CCc1cc2c(SCC(=O)c3ccccc3)ncnc2s1,i,i,0.62,-6,i,i,.,.
Cc1ccc(NC(=O)c2c(C(F)(F)F)nn(C)c2SCc2ccc(Cl)cc2)cc1C,i,-10*,-1.3,-9,i,i,110*,0.16*
CCN(C[C@H]1N[C@@](Cc2ccccc2)(C(=O)OC)[C@H]2C(=O)N(C)C(=O)[C@@H]12)C(=O)Nc1ccc(Cl)cc1,.,i,.,.,.,.,.,.
CCOc1ccccc1C(=O)NCCCCNC(=O)c1ccccc1OCC,i,-9.8*,.,-13,i,i,94*,i
O=C(NCCn1cc(SCc2ccccc2)c2ccccc21)c1ccccc1F,i,-15*,-1,-23,8*,i,124*,0.15*
Nc1nc(SCc2ccccc2)cc(SCc2ccccc2)n1,.,i,.,.,.,.,.,.
COc1ccc(C(=O)CC(=O)C(=O)Nc2ccc(C)c(C)c2)cc1,i,i,.,3,i,i,.,.
Cc1ccc(-c2cc(C(=O)N/N=C\c3cnn(C)c3C)c3ccccc3n2)cc1C,i,-10*,-0.88,-8,i,i,99*,0.15*
CC(C)(C)Nc1nc(SCc2ccccc2)nc(N2CCOCC2)n1,i,-9.4*,2.4,-8,i,i,103*,0.16*
CCOc1cc(CNc2ccccc2)cc(Br)c1OCC(=O)NC(C)(C)C,i,i,.,-4,i,i,.,.
C=CCN(C(=O)Nc1ccc(OC)cc1)c1nnc(-c2ccncc2)s1,i,-9.5*,.,-6,i,i,94*,i
SMILES,KCNQ1 act,KCNK3 block,KCC2 mod,hERG rescue,KCNQ1 block,KCNK9 inh,KCNK3 confirm,KCNK3 noninduced
COc1ccccc1CC(=O)N(Cc1ccccc1)c1cccc(C)c1,i,-12*,.,-11,i,i,103*,0.15*
CN(c1ccc(Cl)cc1)c1cc(=O)n(C)c2ccccc12,i,-8.8*,-1,-5,i,i,98*,i
Cc1cccc(C)c1OCC(=O)Nc1ccccc1N1CCCCC1,i,-9.3*,.,-21,i,-7.6*,114*,i
O=C(/C=C/c1ccc(N2CCCCC2)c([N+](=O)[O-])c1)c1ccc(O)cc1,i,-11*,-0.58,-9,i,-7.8*,123*,i
CC(C)(C)c1ccc(S(=O)(=O)N2CCN(CC(=O)NC(=O)NC3CCCCC3)CC2)cc1,i,i,.,-10,i,i,.,.
Cc1cccc2c(C(=O)O)cc(-c3cccnc3)nc12,i,i,0.8,-5,i,i,.,.
Cc1ccc(S(=O)(=O)N2CCOCC2)cc1NC(=O)COC(=O)CNC(=O)c1ccc(Cl)cc1Cl,i,-10*,.,-3,i,i,87*,i
Cc1ccc(NC(=O)N(Cc2ccco2)C(C)c2ccco2)cc1C (stereo not drawn),i,-9*,.,-8,i,i,110*,i
COc1ccc(OC)c(/C=C/C(=O)N2CCCc3ccccc32)c1,i,-11*,-0.71,-10,i,i,113*,i
CCc1ccc2c(c1)C1(NN=C(c3ccc(C)cc3)S1)C(=O)N2 (stereo not drawn),i,-8.7*,-0.14,-23,7*,i,106*,0.11*
CC(O)CN1C(=O)C(CC(=O)Nc2ccc(Cl)cc2)SC1=Nc1ccccc1 (stereo not drawn),i,-9.5*,.,-1,i,i,110*,i
CC(=O)c1ccc(N2CCN(C(=O)Cn3c(=S)[nH]c4ncccc4c3=O)CC2)cc1,i,.,1.6,-8,i,i,.,.
CCOc1cc(CNc2ccccc2)cc(Br)c1OCc1ccc(F)cc1,i,-8.8*,-0.23,-10,i,i,84*,0.16*
CCOC(=O)Cn1c(COc2ccccc2OC)[n+](C)c2ccccc21,i,i,.,-7,i,i,.,.
Cc1noc(C)c1C(=O)Nc1cc(S(=O)(=O)N2CCCCC2)ccc1N(C)C,.,i,.,.,.,.,.,.
